Measured values taken from ChEMBL document CHEMBL3259564, “Synthesis and evaluation of immunostimulant plasmalogen lysophosphatidylethanolamine and analogues for natural killer T cells” (Bioorg Med Chem, 2014).
The source made the active and inactive calls. No cut-off for these calls is given here.

Columns and labels:
Mus musculus [1] = species on record: Mus musculus; assay: Immunostimulatory activity in C57BL/6 mouse splenocytes assessed as IL-4/IFN-gamma ratio at 100 ng/ml after 72 hrs by ELISA; format: functional, cell-based
How it was run: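 Whole C57BL/6 splenocytes were given compound at 100 ng/mL or DMSO for 72 h in RPMI1640 with 10% FCS. Supernatant IL-4 and IFN-γ were measured by ELISA. The IL-4/IFN-γ ratio was normalized to the DMSO control. Triplicate, mean ± SD.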

Mus musculus [2] = assay: In vivo immunostimulatory activity in C57BL/6 mouse assessed as increase in serum IFN-gamma level at 1 ug, ip after 2 hrs by ELISA; format: functional, organism-based
How it was run: (§1)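 C57BL/6 mice were given compound by intraperitoneal injection. Serum IFN-γ and IL-4 were measured at 2 h and at a later time point. Data are mean ± SD.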

Mus musculus [3] = assay: In vivo immunostimulatory activity in C57BL/6 mouse assessed as increase in serum IFN-gamma level at 1 ug, ip after 24 hrs by ELISA; format: functional, organism-based; how it was run: as §1
Mus musculus [4] = species on record: Mus musculus; assay: Immunostimulatory activity in C57BL/6 mouse splenocytes assessed as IFN-gamma production at 100 ng/ml after 72 hrs by ELISA; format: functional, cell-based
How it was run: (§2)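 C57BL/6 mouse splenocytes were cultured for 72 h with compound at 100 ng/mL or DMSO vehicle in RPMI1640 with 10% FCS, humidified 5% CO2. IFN-γ and IL-4 in the supernatants were measured by ELISA. Assays were run in triplicate and reported as mean ± SD.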

Mus musculus [5] = species on record: Mus musculus; assay: Immunostimulatory activity in C57BL/6 mouse splenocytes assessed as IL-4 production at 100 ng/ml after 72 hrs by ELISA; format: functional, cell-based; how it was run: as §2
2H4 = assay: Immunostimulatory activity in mouse NKT hybridoma 2H4 cells assessed as IL-2 production at 100 ng/ml after 24 hrs by plate-bound mCD1d presenting assay; format: functional, cell-based
How it was run: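 Plates were coated with mouse CD1d protein overnight at 4 °C, PBS-washed and blocked with PBS/10% FCS for 1 h. Compound at 100 ng/mL was loaded for 24 h at 37 °C, then washed off. 2H4 NKT hybridoma cells were added, and IL-2 was measured by ELISA after 24 h. Data are mean ± SD of three independent experiments, with Student's t test against vehicle.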

Mus musculus [6] = assay: In vivo immunostimulatory activity in C57BL/6 mouse assessed as increase in serum IL-4 level at 1 ug, ip after 2 to 24 hrs by ELISA; format: functional, organism-based; how it was run: as §1

Row | SMILES | Activity (Mus musculus [1]) | Activity (Mus musculus [2]) | Activity (Mus musculus [3]) | Activity (Mus musculus [4]) | Activity (Mus musculus [5]) | Activity (2H4) | Activity (Mus musculus [6])
1 | CCCCCCCC/C=C\CCCCCCCC(=O)OC[C@@H](O)COP(=O)(O)OCCN | Active | Active | inactive | Active | Active | Active | Active
2 | CCCCCCCC/C=C\CCCCCCCCCCCCOC[C@@H](O)COP(=O)(O)OCCN | Active | Active | inactive | Active | Active | Active | Active
3 | CCCCC/C=C\C/C=C\CCCCCCCCC#COC[C@@H](O)COP(=O)(O)OCCN | Active | Active | inactive | Active |  | Active | Active
4 | CCCCCCCC/C=C\CCCCCCCCC#COC[C@@H](O)COP(=O)(O)OCCN | Active | Active | inactive | Active | Active | Active | Active
5 | CCCCCCCCCCCCCC/C=C\OC[C@@H](O)COP(=O)(O)OCCN | Active | Active |  | Active | Active |  | Active
6 | CCCCC/C=C\C/C=C\CCCCCCCC/C=C\OC[C@@H](O)COP(=O)(O)OCCN | Active | Active | inactive | Active |  | Active | Active
